The results in this text go back to publication PMC7337098 (Cell reports, 2020).

Structures can show the parent of a compound that is named as a salt. Where two headings read alike, the source gives them in different places.

The target in assay [1] is T1, P2X3R with TMEM163 (Homo sapiens, UniProt P56373).
T1 sequence (P56373 1-397): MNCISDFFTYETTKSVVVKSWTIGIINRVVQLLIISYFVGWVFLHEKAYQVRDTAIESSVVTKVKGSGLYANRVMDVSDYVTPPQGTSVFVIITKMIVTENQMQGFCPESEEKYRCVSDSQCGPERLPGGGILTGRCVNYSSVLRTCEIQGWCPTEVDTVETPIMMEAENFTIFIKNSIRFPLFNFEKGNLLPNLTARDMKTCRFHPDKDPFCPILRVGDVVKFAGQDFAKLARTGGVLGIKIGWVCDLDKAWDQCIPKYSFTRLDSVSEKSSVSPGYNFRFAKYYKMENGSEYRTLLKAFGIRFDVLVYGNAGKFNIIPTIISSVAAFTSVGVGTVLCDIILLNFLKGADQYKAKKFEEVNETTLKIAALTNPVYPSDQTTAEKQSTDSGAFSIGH
T1 sequence (Q8TC26 1-289 partner): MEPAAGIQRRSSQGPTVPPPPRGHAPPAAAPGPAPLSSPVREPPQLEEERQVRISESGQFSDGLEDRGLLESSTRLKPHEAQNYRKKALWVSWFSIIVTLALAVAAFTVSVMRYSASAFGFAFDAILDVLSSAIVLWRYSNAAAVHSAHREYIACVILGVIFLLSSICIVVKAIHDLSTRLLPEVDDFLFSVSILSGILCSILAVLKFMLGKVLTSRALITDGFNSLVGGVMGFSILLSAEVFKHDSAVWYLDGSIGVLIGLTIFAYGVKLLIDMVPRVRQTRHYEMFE
The assay is classed as cell-based.

The test system of another assay is P2XRs in DRG neurons. In words: Whole-cell recording of ATP-evoked currents, primary DRG neurons from WT mice. The assay is classed as cell-based. Conditions: Mus musculus, DRG neuron, read-out: ATP EC50.
The target of assay [2] is T2, P2X3R (Homo sapiens, UniProt P56373).
T2 sequence (P56373 1-397): T1 sequence (P56373 1-397)
The assay is classed as cell-based.

The target of assay [3] is T2, P2X3R. In words: Calcium FLIPR ATP dose response, P2X3R-stable HEK cells transfected with pcDNA3. It is filed as cell-based.
Assay [4] has as its system endogenous P2 receptors in HEK cells. In words: Calcium FLIPR response of HEK cells. It is filed as cell-based, human. Conditions: untransfected (Mock) HEK cells.
Assay [5] addresses T2, P2X3R. It is filed as cell-based. Conditions: 100 μM ATP, outside-out patch.
In assay [6] the target is T1, P2X3R with TMEM163. In words: Calcium FLIPR ATP dose response, P2X3R-stable HEK cells transfected with TMEM163. The assay is classed as cell-based.
Assay [7] deals with T1, P2X3R with TMEM163. It is filed as cell-based. To be noted: 100 μM ATP, outside-out patch.
The next assay concerns WT mice. In words: ATP-evoked freezing behavior after hind paw injection. It is filed as in vivo, mouse. Conditions: 3 μmol ATP into hind paw, 4 min after injection, saline 6.7 ± 3.2 s.
Assay [8] has as its system P2XRs in TMEM163 KO DRG neurons. It is filed as cell-based. Conditions: Mus musculus, DRG neuron, read-out: ATP EC50.
Assay [9] concerns P2XR in cerebellar granule cells. It is filed as cell-based, mouse. Conditions: TNP-ATP 10 μM co-applied with ATP; untreated 23.55 ± 6.96 pA; n = 3.
A further assay concerns P2X3R and P2X2R. In words: Calcium FLIPR assay, HEK cells stably expressing both P2X3R and P2X2R. The assay is classed as cell-based, human. To be noted: read-out: α,β-MeATP EC50, HEK cell lines stably expressing both P2X3R and P2X2R.
The next assay concerns the target T3, P2X4R with TMEM163 (Homo sapiens, UniProt Q99571).
T3 sequence (Q99571 1-388): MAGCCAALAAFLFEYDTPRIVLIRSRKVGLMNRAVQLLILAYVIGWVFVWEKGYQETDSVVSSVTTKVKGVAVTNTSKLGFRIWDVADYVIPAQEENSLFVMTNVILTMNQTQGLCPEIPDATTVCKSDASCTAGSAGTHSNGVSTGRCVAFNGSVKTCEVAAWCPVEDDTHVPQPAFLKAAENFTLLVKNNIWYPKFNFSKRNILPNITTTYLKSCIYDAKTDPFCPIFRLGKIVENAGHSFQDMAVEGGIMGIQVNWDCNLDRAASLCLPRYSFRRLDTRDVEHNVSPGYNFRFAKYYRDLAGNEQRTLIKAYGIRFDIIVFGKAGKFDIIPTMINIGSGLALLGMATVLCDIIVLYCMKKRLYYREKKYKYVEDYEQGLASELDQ
The assay is classed as cell-based. Conditions: 10 μM ivermectin pre-applied 10 s, ATP 1.3 μM, n = 7. The procedure, abridged: (§1)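 Xenopus oocytes (surgically harvested, collagenase-treated) co-injected with 25 pg P2X4R cRNA plus 2 ng TMEM163 cRNA, or 2 ng Neto2 cRNA as the control. TEVC at Vh −30 mV, room temperature, in 90 mM NaCl, 1 mM KCl, 2 mM CaCl2, 10 mM HEPES pH 7.4. […] Mean ± SEM; Student's t test.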

The target in the next assay is T4, P2X4R (Homo sapiens, UniProt Q99571).
T4 sequence (Q99571 1-388): T3 sequence (Q99571 1-388)
The assay is classed as cell-based. To be noted: P2X4R alone; 10 μM ivermectin pre-applied 10 s; ATP 1.3 μM; n = 7. The procedure, abridged: as §1

Broadly, the EC50 is the concentration needed to bring the measured effect to its halfway point. The Hill coefficient is a measure of the steepness of the concentration-response curve.

Regarding `Nc1ncnc2c1ncn2[C@@H]1O[C@H](COP(=O)([O-])OP(=O)([O-])OP(=O)([O-])[O-])[C@@H](O)[C@H]1O.[Mg+2].[Mg+2]` [ATP, Adenosine 5′-triphosphate magnesium salt], the half-maximal effective concentration (EC50) at P2X3R with TMEM163 [1] (ATP EC50, 25 pg P2X3R with 2 ng TMEM163, TEVC, 20-min interval) is 261 ± 27.2 nM; with P2XRs in DRG neurons, 5920 ± 1170 nM; on P2X3R [2], 1300 ± 230 nM; on P2X3R with TMEM163 [6] it was 1270 ± 110 nM; in assay [8] it was 31000 ± 15100 nM. For the same compound, the Hill coefficient at P2X3R with TMEM163 [1] (P2X3R with TMEM163, ATP TEVC dose response) is recorded as 0.98 ± 0.15; on P2X3R [2] (P2X3R, ATP TEVC dose response), 1.04 ± 0.14; on P2X3R [3], 0.99 ± 0.03; at P2X3R with TMEM163 [6] (P2X3R with TMEM163, ATP calcium FLIPR dose response), 0.73 ± 0.04. Also, the “ATP concentrations at which HEK cells (Mock) responded” value in [4] is “above 1 μM”. The entries for the “mean rise time of ATP-evoked currents” value at P2X3R [5] and at P2X3R with TMEM163 [7] were 0.43 ± 0.042 ms and 0.50 ± 0.061 ms, respectively. In the assay on WT mice, the “mean cumulative duration of freezing behaviors” value stood at 74 ± 7.1 s.
In the case of `Nc1ncnc2c1ncn2[C@@H]1O[C@H](COP(=O)(O)OP(=O)(O)OP(=O)(O)O)[C@H]2OC3(O[C@H]21)C([N+](=O)[O-])=CC(=[N+]([O-])[O-])C=C3[N+](=O)[O-]` (some centres unmarked) [TNP-ATP, TNP-ATP triethylammonium salt], the ATP-evoked current in assay [9] is recorded as 0.53 ± 0.25 pA.
With `Nc1ncnc2c1ncn2[C@@H]1O[C@H](COP(=O)(O)CP(=O)(O)OP(=O)(O)O)[C@@H](O)[C@H]1O` [α,β-MeATP, α, β-Methyleneadenosine 5′-triphosphate lithium salt], the EC50 in the assay on P2X3R and P2X2R is 656 ± 88.7 nM.
For ivermectin, the “potentiation of ATP-evoked currents (ratio with and without ivermectin)” value on P2X4R with TMEM163 was 1.9 ± 0.2 times; at P2X4R, 3.7 ± 0.5 times.
